Calls of active or inactive are those of the source. The calls are words filed in the database; no cut-off is given here.
What was measured:
[1] = molecular target: T1, Free fatty acid receptor 1 (Homo sapiens, UniProt O14842); test: Agonist activity at human FFA1 receptor expressed in CHO cells assessed as increase in intracellular calcium flux at 100 nM by FLIPR assay relative to control; format: functional, cell-based
Summary of the method: (§1)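 CHO cells stably expressing human FFA1 (NM_005303), seeded at 15 K cells/well and grown 16 h at 37 °C, 5% CO2. Calcium flux read by FLIPR Tetra. Response = (A−B)/(C−B)×100, with B vehicle and C 10 μM γ-linolenic acid. Mean of three independent experiments.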

[2] = 1-octanol-phosphate buffer partition coefficient, log D of the compound at 100 uM at pH 7.4 after 24 hrs by shake-flask method; format: physicochemical
Summary of the method: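 Test compound at 100 μM final (from 10 mM DMSO stock) in 0.01 M phosphate buffer pH 7.4 and 1-octanol, shaken 700 rpm for 24 h, phases left 1 h to separate. Each phase analysed by HPLC in duplicate at 254 nm. LogD is the octanol/buffer peak-area ratio, corrected with two calibration points per compound per solvent. Three independent experiments.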

[3] = molecular target: T1, Free fatty acid receptor 1; test: Agonist activity at human FFA1 receptor expressed in CHO cells assessed as increase in intracellular calcium flux by FLIPR assay; format: functional, cell-based; summary of the method: as §1
[4] = test system: Mus musculus; test: Toxicity in overnight fasted ICR mouse assessed as hypoglycemia at 40 mg/kg, po measured at 30 to 180 mins; format: organism-based; conditions: in vivo
Summary of the method: (§2)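 Male ICR mice, 10 weeks old, fasted overnight, in 3 groups (n = 6). Single oral dose in 0.5% CMC. Tail-vein blood glucose measured by strips at 0, 30, 60, 90, 120 and 180 min. Mean ± SEM, Student's t test.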

[5] = test system: Mus musculus; test: Antidiabetic activity in po dosed overnight fasted ICR mouse assessed as decrease in blood glucose level administered glucose 30 mins post compound treatment measured at 15 to 120 mins by OGTT; format: functional, organism-based
Summary of the method: (§3)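 Male ICR mice, 10 weeks old, fasted 12 h and randomized (n = 6). Compound given orally at 10, 20 or 40 mg/kg in 0.5% CMC, with 30% glucose (3 g/kg) orally 30 min later. Tail blood glucose measured by test strips at −30, 0, 15, 30, 45, 60 and 120 min. Student's t test vs vehicle.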

[6] = test system: Mus musculus; test: Antidiabetic activity in overnight fasted STZ-induced type 2 diabetic C57BL/6 mouse model assessed as decrease in blood glucose level at 20 mg/kg, po administered glucose 30 mins post compound treatment measured at 15 to 120 mins by OGTT; format: functional, organism-based
Summary of the method: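 Male C57BL/6 mice on 45% fat diet for 4 weeks, then STZ 80 mg/kg ip, then high-fat diet 4 more weeks. Mice with fasting glucose ≥11.1 mmol/L were used, fasted 12 h (n = 6). Oral dose in 0.5% CMC, with 20% glucose (2 g/kg) orally 30 min later. Strip glucose read at −30, 0, 15, 30, 45, 60 and 120 min.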

[7] = test system: Mus musculus; test: Toxicity in overnight fasted ICR mouse assessed as hypoglycemia at 15 mg/kg, po measured at 30 to 180 mins; format: organism-based; conditions: in vivo; summary of the method: as §2
[8] = test system: Mus musculus; test: Antidiabetic activity in overnight fasted ICR mouse assessed as decrease in blood glucose level at 20 mg/kg, po administered glucose 30 mins post compound treatment measured at 15 to 120 mins by OGTT; format: functional, organism-based; summary of the method: as §3

T1 sequence (O14842 whole entry): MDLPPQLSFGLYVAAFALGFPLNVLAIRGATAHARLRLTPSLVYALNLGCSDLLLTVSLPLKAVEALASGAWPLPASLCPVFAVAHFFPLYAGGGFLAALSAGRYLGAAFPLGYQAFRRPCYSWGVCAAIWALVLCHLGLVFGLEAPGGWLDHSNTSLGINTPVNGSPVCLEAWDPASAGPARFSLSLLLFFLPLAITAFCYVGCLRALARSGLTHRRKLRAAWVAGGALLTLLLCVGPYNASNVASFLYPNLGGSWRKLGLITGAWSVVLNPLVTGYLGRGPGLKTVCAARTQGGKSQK

| SMILES | Activity [1] [%] | logD at 24 h, 100 µM [2] | EC50 [3] [µM] | further results |
| --- | --- | --- | --- | --- |
| Cc1cc(OCC(C)C)cc(C)c1-c1cccc(COc2ccc(OCC(=O)O)c(F)c2)c1 | 35.2 | – | – | – |
| CCOc1cc(C)c(-c2cccc(COc3ccc(OCC(=O)O)c(F)c3)c2)c(C)c1 | 53.1 | 3.48 | 0.0659 | – |
| Cc1cc(OCCCS(C)(=O)=O)ccc1-c1cccc(COc2ccc(OCC(=O)O)c(F)c2)c1 | 61.3 | 1.63 | 0.0436 | Activity [4]: Non-toxic; Activity [5]: Dose-dependent effect; Activity [6]: Active |
| Cc1cc(OCCCS(C)(=O)=O)cc(C)c1-c1cccc(COc2ccc(OCC(=O)O)c(F)c2)c1 | – | 1.81 | – | – |
| COCCCOc1cc(C)c(-c2cccc(COc3ccc(OCC(=O)O)c(F)c3)c2)c(C)c1 | 38 | – | – | – |
| Cc1cc(OCc2cccc(-c3c(C)cc(OCCCS(C)(=O)=O)cc3C)c2)ccc1N(CC(=O)O)C(=O)c1ccccc1 | 2.57 | – | – | – |
| Cc1cc(OC(C)C)cc(C)c1-c1cccc(COc2ccc(OCC(=O)O)c(F)c2)c1 | 36.9 | – | – | – |
| CCCCOc1cc(C)c(-c2cccc(COc3ccc(OCC(=O)O)c(F)c3)c2)c(C)c1 | 41.6 | – | – | – |
| Cc1cc(OCCCO)cc(C)c1-c1cccc(COc2ccc(OCC(=O)O)c(F)c2)c1 | 44.4 | 2.73 | 0.11 | – |
| Cc1cc(O)cc(C)c1-c1cccc(COc2ccc(OCC(=O)O)c(F)c2)c1 | 44.3 | 2.37 | 0.11 | – |
| Cc1cc(OCCCS(C)(=O)=O)cc(C)c1-c1cccc(COc2ccc(N(CC(=O)O)C(=O)c3ccoc3)cc2)c1 | 28.9 | – | – | – |
| Cc1cc(OCCCS(C)(=O)=O)cc(C)c1-c1cccc(COc2ccc(N(CC(=O)O)C(=O)c3ccccc3)cc2)c1 | 23.5 | – | – | – |
| COCCOc1cc(C)c(-c2cccc(COc3ccc(OCC(=O)O)c(F)c3)c2)c(C)c1 | 48.7 | 3.15 | 0.104 | – |
| COc1ccc(Cl)cc1C(=O)NCCc1ccc(S(=O)(=O)NC(=O)NC2CCCCC2)cc1 [GLYBURIDE] | – | – | – | Activity [7]: Toxic |
| Cc1cc(OCc2ccccc2)cc(C)c1-c1cccc(COc2ccc(OCC(=O)O)c(F)c2)c1 | 26.4 | – | – | – |
| CCCOc1cc(C)c(-c2cccc(COc3ccc(OCC(=O)O)c(F)c3)c2)c(C)c1 | 47.9 | 3.64 | 0.106 | – |
| CC(=O)N(CC(=O)O)c1ccc(OCc2cccc(-c3c(C)cc(OCCCS(C)(=O)=O)cc3C)c2)cc1 | 36.3 | – | – | – |
| Cc1cc(OCC(=O)N2CCOCC2)cc(C)c1-c1cccc(COc2ccc(OCC(=O)O)c(F)c2)c1 | 18.4 | – | – | – |
| CC(=O)N(CC(=O)O)c1ccc(OCc2cccc(-c3c(C)cc(OCCCS(C)(=O)=O)cc3C)c2)cc1C | 18.4 | – | – | – |
| COc1cc(C)c(-c2cccc(COc3ccc(OCC(=O)O)c(F)c3)c2)c(C)c1 | 58.4 | 3.2 | 0.0497 | – |
| Cc1cc(OCC(=O)N(C)C)cc(C)c1-c1cccc(COc2ccc(OCC(=O)O)c(F)c2)c1 | 13.5 | – | – | – |
| Cc1cc(OCCCS(C)(=O)=O)cc(C)c1-c1cccc(COc2ccc3c(c2)OC[C@H]3CC(=O)O)c1 | – | 2.43 | – | Activity [8]: Active; Activity [6]: Active |
| Cc1cc(OCCOCc2ccccc2)cc(C)c1-c1cccc(COc2ccc(OCC(=O)O)c(F)c2)c1 | 23.6 | – | – | – |

Reference: ChEMBL document CHEMBL3627655, “Design, synthesis and biological activity of phenoxyacetic acid derivatives as novel free fatty acid receptor 1 agonists” (Bioorg Med Chem, 2015)
